Rows were chosen to be rich in hits. Some 3.3% of all compounds tested hit in one or more screens of this group.
UHRF1 MBD2 ctr = human UHRF1 methylated DNA binding inhibitors | UHRF1 binding to methylated oligo, TR-FRET | Q96T88 | inhibition, % at 4.4 µM | hit rate 0.75% among 370,000;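 note: UHRF1 SRA domain binding a hemimethylated CpG hairpin DNA probe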
MBD2 inh = MBD2-methylated oligo binding inhibition; TR-FRET, MBD2 binding to methylated oligonucleotide; inhibition, % at 4.4 µM; Q9UBB5; hit rate 0.31% among 370,000; in the data active = inhibition above about 13%
LEDGF integ inh = blocks HIV-1 LEDGF/p75-dependent DNA integration; inhibition, % at 3.7 µM; hit rate 0.64% among 370,000; TR-FRET IN-LEDGF/p75 DNA integration, Eu/Cy5; AID 743269;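 active = inhibition above the screen-wide mean plus 3 SD, cut at about 13% in these data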;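 note: signal is the Cy5 over europium emission ratio at 671 and 618 nm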
PRMT1 inh = blocks human protein arginine methyltransferase 1; inhibition, % at 2.79 µM; hit rate 1.3% among 370,000; Q99873; recombinant PRMT1, activity-based probe fluorescence polarization;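 active = inhibition above about 21% made by adding two undisclosed values, limit read from the data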
Target sequence (Q99873 whole entry, looked up): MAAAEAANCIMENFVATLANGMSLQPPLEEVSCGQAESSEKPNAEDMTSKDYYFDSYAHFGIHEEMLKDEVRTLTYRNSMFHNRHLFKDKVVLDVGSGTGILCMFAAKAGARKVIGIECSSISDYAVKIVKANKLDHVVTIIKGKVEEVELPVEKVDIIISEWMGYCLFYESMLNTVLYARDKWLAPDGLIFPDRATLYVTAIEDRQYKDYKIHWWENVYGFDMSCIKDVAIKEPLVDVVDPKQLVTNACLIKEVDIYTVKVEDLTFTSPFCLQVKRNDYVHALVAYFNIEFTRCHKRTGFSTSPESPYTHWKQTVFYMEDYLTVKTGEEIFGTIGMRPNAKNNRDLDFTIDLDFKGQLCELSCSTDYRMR
SIAE primary = blocks human sialic acid acetylesterase | SIAE FP-Rh probe binding, fluorescence polarization | AID 1053197 | Q9HAT2 | hit rate 0.69% among 370,000 | inhibition, % at 9.66 µM;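 active = inhibition above a cutoff: mean of compounds within the control limits plus 3 SD of those, cut at about 17% in these data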
TDP2 absorb = TDP2 (human) inhibition, absorbance primary screen; O95551; recombinant TDP2, T5PNP hydrolysis, p-nitrophenol absorbance 415 nm; inhibition, % at 12.8 µM; hit rate 0.34% among 370,000; AID 720702;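 active = inhibition above the mean of all tested compounds plus 3 SD, set per campaign, cut at about 25% in these data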
Target sequence (O95551 whole entry, looked up): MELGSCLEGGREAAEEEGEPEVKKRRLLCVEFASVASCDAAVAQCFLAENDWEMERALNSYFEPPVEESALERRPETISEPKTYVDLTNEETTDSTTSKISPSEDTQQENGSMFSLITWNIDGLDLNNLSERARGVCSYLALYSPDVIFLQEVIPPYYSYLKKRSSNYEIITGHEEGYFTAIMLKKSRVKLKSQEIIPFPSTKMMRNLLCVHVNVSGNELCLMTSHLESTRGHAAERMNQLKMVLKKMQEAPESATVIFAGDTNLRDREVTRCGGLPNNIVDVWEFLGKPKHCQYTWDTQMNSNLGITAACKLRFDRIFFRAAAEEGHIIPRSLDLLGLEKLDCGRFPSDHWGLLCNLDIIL
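test system = human TDP2 enzyme | input = TDP2 enzyme at 120 nM final | medium = 50 mM Tris-HCl pH 7.5 with Mg2+, KCl, DTT, BSA | also added = T5PNP substrate, 5 mM | times = 2 h at 37 °C | technique = epi absorbance | benchmarks = high control without enzyme, low control DMSO plus TDP2 | replication = each compound tested once, singlicate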
PRMT1 confirm = confirmation of human PRMT1 inhibitors; recombinant His-PRMT1, activity-based probe fluorescence polarization; shares compounds with PRMT1 inh; AID 687036; inhibition, % at 2.79 µM; hit rate 42% among 3,300;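 active = mean inhibition across replicates above the hit cutoff derived for the earlier primary screen, cut at about 22% in these data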
UHRF1 ctr MBD2 = counter-screen for MBD2 inhibitors: human UHRF1 methylated DNA binding inhibitors | inhibition, % at 4.4 µM | hit rate 25% among 1,000 | shares compounds with MBD2 inh | UHRF1 binding to methylated oligonucleotide, TR-FRET;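 note: UHRF1 SRA domain binding a labeled hemimethylated CpG hairpin DNA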
MBD2 confirm = MBD2-DBD methyl-DNA binding inhibition, TR-FRET confirmation | hit rate 26% among 1,000 | shares compounds with MBD2 inh | inhibition, % at 4.4 µM | TR-FRET MBD2-DBD binding to methylated oligonucleotide; in the data active = inhibition above about 14%
TDP2 inh conf = human TDP2 inhibition, confirmation. shares compounds with TDP2 absorb. recombinant human TDP2, absorbance read-out. inhibition, % at 12.8 µM. hit rate 22% among 1,100. AID 743263; in the data active = inhibition above about 25%
IN multimer act = activates HIV-1 integrase multimerization in LEDGF counter-screen; shares compounds with LEDGF integ inh; TR-FRET HIV-1 integrase multimerization, biochemical; activation, % at 7.7 µM; hit rate 17% among 2,000; AID 1053131; in the data active = activation above about 8.9%
TRFRET interf = TR-FRET optical interference, LEDGF/p75 integration counter-screen | shares compounds with LEDGF integ inh | TR-FRET optical interference counterscreen, HIV-1 IN multimerization | inhibition, % at 7.7 µM | 2,000 tested, under 10 active | AID 1053135;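 active = inhibition above the mean over all tested compounds plus 3 SD, which no compound reached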
LEDGF integ conf = confirmation of HIV-1 LEDGF/p75-dependent integration inhibitors. shares compounds with LEDGF integ inh. hit rate 36% among 2,000. TR-FRET LEDGF/p75-dependent HIV-1 integration, biochemical. inhibition, % at 3.7 µM; in the data active = inhibition above about 14%
SIAE confirm = human SIAE inhibition, confirmation; shares compounds with SIAE primary; SIAE FP-Rh activity-based probe, fluorescence polarization; inhibition, % at 9.66 µM; hit rate 13% among 2,300;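 active = mean inhibition of the replicates above the hit cutoff set in the primary screen, cut at about 17% in these data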;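 note: inhibitors lower polarization as more probe stays unbound to SIAE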
A number is an active result; - = inactive; . = no result given. Cut-off read from the data, not from the text of the source, unless noted: active = inhibition above about 21%; inactive = the rest.

SMILES	UHRF1 MBD2 ctr	MBD2 inh	LEDGF integ inh	PRMT1 inh	SIAE primary	TDP2 absorb	PRMT1 confirm	UHRF1 ctr MBD2	MBD2 confirm	IN multimer act	TRFRET interf	LEDGF integ conf	others
CCN(CC)c1ccc(N=Cc2c(O)n(-c3ccccc3C)c(=O)[nH]c2=O)cc1	-	-	28.2	27.6	-	-	-	.	.	-	-	-
CCC12CCN(CC3(O)CC3)C(Cc3ccc(O)cc31)C2(C)C (stereo unspecified)	-	-	-	-	-	-	.	.	.	.	.	.
O=C(NCCN1CCC2(CC1)C(=O)NCN2c1ccccc1)c1ccc(OC(F)(F)F)cc1	-	-	-	-	-	-	.	.	.	.	.	.
CCOC(=O)C1CCCN(c2ccc([N+](=O)[O-])c3nonc23)C1 (stereo unspecified)	-	-	-	122.3	21.3	-	135.2	.	.	.	.	.	SIAE confirm=46.6
Clc1cc(Cl)cc(CN2Cc3cc(Br)ccc3-n3nncc3C2)c1	-	-	-	-	-	-	.	.	.	.	.	.
CN1OC[C@@H]2CN3C4(C[C@@H]21)c1ccccc1C3(c1ccccc1)c1ccccc14	-	-	-	-	-	-	.	.	.	.	.	.
O=c1[nH]c2cc(Cl)ccc2n1C1CCN(Cc2ccc(-c3nc4ccc(F)cc4nc3-c3ccccc3)cc2)CC1	-	-	-	-	-	-	.	.	.	.	.	.
COc1ccc(N2C(=O)NC(=O)/C(=C/c3ccc([N+](=O)[O-])s3)C2=O)cc1	-	-	-	-	-	-	.	.	.	.	.	.
CCc1cc(OC)c(CCN)cc1OC	-	-	-	-	-	-	.	.	.	.	.	.
C#CCCC[C@@H]1OC(=O)CNC(=O)C([C@@H](C)CC)NC(=O)[C@@H]2CCCN2C(=O)C([C@@H](C)CC)OC(=O)[C@H](Cc2ccccc2)N(C)C(=O)[C@H](C(C)C)NC(=O)C1(C)C (stereo partly specified)	42.7	14.8	-	-	-	-	.	-	-	.	.	.
Cc1cccc2nc(-c3ccccc3)c(-c3ccc(CN4CCC(n5c(=O)[nH]c6cc(Cl)ccc65)CC4)cc3)nc12	-	-	-	-	-	-	.	.	.	.	.	.
O=C(Nc1ccccc1)N1Cc2cc(Br)ccc2-n2nncc2C1	-	-	-	-	-	-	.	.	.	.	.	.
CN(C)c1ccc(/C=C2/C(=O)NC(=O)N(Cc3ccco3)C2=O)cc1	68.3	15.0	65.9	28.9	-	-	-	25.2	-	-	-	14.0
O=C(NCCN1CCC2(CC1)C(=O)NCN2c1ccccc1)c1cc(C(F)(F)F)ccc1C(F)(F)F	-	-	-	-	-	-	.	.	.	.	.	.
O=C1NC(=S)N(c2ccccc2)C(=O)/C1=C/c1ccco1	90.6	58.2	54.2	54.7	-	-	74.3	99.8	88.8	13.6	-	72.9
Cc1ccc(/C=C2/C(=O)NC(=O)N(CCc3ccc(F)cc3)C2=O)o1	-	-	-	-	-	-	.	.	.	.	.	.
CCOC(=O)c1c(N)n(Cc2ccco2)c2nc3ccccc3nc12	-	-	-	-	-	-	.	.	.	.	.	.
CC(C)N1C(=O)/C(=C/C=C/c2ccco2)C(=O)N(Cc2ccco2)C1=O	50.1	19.3	69.2	29.3	-	-	-	-	-	-	-	50.5
CC(=O)c1ccc2c(c1)C1C(Cl)C(Sc3ccccc3[N+](=O)[O-])CC1C(C(=O)O)N2 (stereo unspecified)	-	-	14.1	49.3	20.9	-	22.6	.	.	-	-	19.8	SIAE confirm=-
CC1=C[C@@H]2c3cccc4[nH]cc(c34)C[C@H]2N(C)C1	-	-	-	38.8	17.2	-	36.4	.	.	.	.	.	SIAE confirm=-
CCN(CC)c1ccc(/C=C2/C(=O)NC(=O)N(Cc3ccco3)C2=O)cc1	72.1	18.4	70.9	29.7	-	-	-	28.7	13.9	-	-	30.3
O=C1NC(=O)N(CCc2ccc(F)cc2)C(=O)/C1=C/c1ccco1	97.3	74.0	80.0	35.4	-	-	-	22.6	15.7	-	-	16.4
COc1ccc(N2C(=O)NC(=O)/C(=C\c3ccc([N+](=O)[O-])s3)C2=O)cc1	-	-	17.7	39.4	-	-	49.6	.	.	-	-	33.1
CCN(CC)c1ccc(/C=C2\C(=O)NC(=O)N(CC3CCCO3)C2=O)cc1 (stereo unspecified)	-	-	-	-	-	-	.	.	.	.	.	.
CC1CCCN(c2ccc(C(=O)N3CCC4(CC3)OCCO4)cc2[N+](=O)[O-])C1 (stereo unspecified)	-	-	-	-	-	-	.	.	.	.	.	.
SMILES	UHRF1 MBD2 ctr	MBD2 inh	LEDGF integ inh	PRMT1 inh	SIAE primary	TDP2 absorb	PRMT1 confirm	UHRF1 ctr MBD2	MBD2 confirm	IN multimer act	TRFRET interf	LEDGF integ conf	others
CCN1C(=O)C(=C/C=C/c2ccco2)C(=O)N(CC)C1=S	30.4	-	38.9	27.0	-	-	33.8	.	.	-	-	50.9
Cc1cc(C)cc(N2C(=O)NC(=O)/C(=C\c3cccn3-c3ccc(Cl)cc3)C2=O)c1	-	-	-	-	-	-	.	.	.	.	.	.
COC(=O)C1C(c2ccc(F)cc2)CC2CCC1N2C (stereo unspecified)	-	-	-	-	-	-	.	.	.	.	.	.
COc1ccc2[nH]c(C)c(CCNCc3cccnc3)c2c1	-	-	-	120.0	22.1	-	-	.	.	.	.	.	SIAE confirm=-
CC[n+]1c(-c2ccccc2)c2cc(N)ccc2c2ccc(N)cc21	71.5	70.0	41.5	36.9	53.9	33.9	-	77.4	80.3	-	-	70.3	TDP2 inh conf=-;SIAE confirm=67.3
CCCCn1c(NC(=O)c2ccco2)c(C(=O)OCC)c2nc3ccccc3nc21	-	-	30.5	40.8	-	79.3	-	.	.	-	-	61.6	TDP2 inh conf=76.5
O=C1NC(=S)NC(=O)C1=Cc1cccn1-c1ccc(O)cc1	32.2	14.3	32.8	42.4	-	-	67.9	40.8	24.0	10.0	-	73.0

Screening data from PubChem BioAssay.
